# This is a sample that favours compounds with a hit; in the whole collection about 3.5% have one here.
# RGS4 block: inhibitors of human RGS4. HEK293 M3R/RGS4 inducible, Fluo-4 calcium flux; active compounds read high; triggered by carbachol at its EC20. B-score at 10 µM. 310,000 compounds, 0.45% hits. AID 463165;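 active means B-score, a plate-corrected calcium signal, over three deviations above library mean, with baseline fluorescence within five deviations of library mean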;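 further: RGS4 expression induced by doxycycline in cells with stable M3 receptor; B-score is computed from the integrated fluorescence ratio over baseline after carbachol; higher B-score means a larger calcium signal and so more RGS4 inhibition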
# Target sequence (P49798 whole entry, looked up): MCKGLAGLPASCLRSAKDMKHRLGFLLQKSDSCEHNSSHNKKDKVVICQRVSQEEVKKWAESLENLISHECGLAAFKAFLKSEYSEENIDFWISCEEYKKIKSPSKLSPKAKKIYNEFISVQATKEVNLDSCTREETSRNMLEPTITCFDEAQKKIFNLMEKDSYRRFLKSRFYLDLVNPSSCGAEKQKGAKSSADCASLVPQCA
# RGS4 pot: RGS4 potentiation or activation | HEK293 M3R/inducible RGS4, carbachol calcium flux Fluo4; active compounds read low | B-score at 10 µM | 310,000 compounds, 0.92% hits | AID 463111;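 active means B-score of the integrated calcium signal more than 4 SD below the library mean, with starting fluorescence not abnormally high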;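 further: negative B-score means reduced calcium response which marks RGS4 activation or potentiation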
#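 Assay system: HEK293 FlpIn-TREx cells, stable M3R, doxycycline-inducible RGS4 / Probe or stimulus: carbachol, ECmax concentration / Times: overnight RGS4 induction, 30 min dye load 37 °C, 20 min compound RT / Signal: kinetic calcium fluorescence imaging with Fluo4-AM dye, 2 µM / Measure: Agonist-evoked peak-minus-minimum fluorescence over baseline, integrated ratio, B score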
# MrgX1 antag: blocks BAM8-22 activation of human MrgX1 receptor. B-score at 10 µM. 310,000 compounds, 1.3% hits. MRGX1-HEK293 calcium flux, Fluo-4, BAM8-22 antagonism; active compounds read low. AID 588676;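 active means calcium-response B-score plate-corrected more than 3 library SD below zero, starting fluorescence within 5 deviations, no agonist response on first addition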;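 further: peak minus trough fluorescence over baseline after final BAM8-22 challenge near maximal dose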
# Target sequence (Q96LB2 whole entry, looked up): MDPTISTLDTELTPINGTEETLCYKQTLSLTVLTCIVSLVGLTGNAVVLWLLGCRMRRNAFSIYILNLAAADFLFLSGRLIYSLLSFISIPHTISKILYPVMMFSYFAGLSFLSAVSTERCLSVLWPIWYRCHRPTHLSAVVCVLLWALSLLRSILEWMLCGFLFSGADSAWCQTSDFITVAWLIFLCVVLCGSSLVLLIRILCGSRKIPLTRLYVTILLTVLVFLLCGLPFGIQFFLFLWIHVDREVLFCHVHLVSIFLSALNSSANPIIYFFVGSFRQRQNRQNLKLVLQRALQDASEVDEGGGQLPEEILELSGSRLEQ
# MrgX1 agonist: activates human MrgX1 receptor signaling. MrgX1-HEK293 cells, Fluo-4 calcium fluorescence, agonist mode; active compounds read high. Q96LB2. AID 588627. B-score at 10 µM. 310,000 compounds, 0.44% hits;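 active means calcium response B-score plate-corrected fluorescence ratio at least 3 library SD, with starting fluorescence B-score inside 5 SD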
#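 Test system: HEK293 cells stably expressing human MrgX1 receptor; amount: 15,000 cells per well; doses: compound delivered in addition one of three; times: overnight plating before 1 h dye loading; detection: Fluo-4 NW calcium-flux fluorescence, kinetic read; read-out basis: B-scored fluorescence response ratio; controls: positive and negative controls per plate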
# MrgX1 PAM: human MrgX1 positive allosteric modulation, primary screen; B-score at 10 µM; Q96LB2; 310,000 compounds, 0.63% hits; MrgX1-HEK293, Fluo-4 calcium flux, FDSS; active compounds read high;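 active means plate-corrected calcium response at least 3 library SD above typical, normal starting fluorescence, not activating the receptor alone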;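 further: compound read alongside a low EC10 to EC30 dose of BAM8-22 agonist; peak minus trough fluorescence over baseline measured at the second addition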
# A number is an active result; i = inactive; nt = no result given.
SMILES,RGS4 block,RGS4 pot,MrgX1 antag,MrgX1 agonist,MrgX1 PAM
COc1ccc(C(=O)NC(=S)NNC(=O)Cc2cccs2)cc1,i,i,i,55,i
CC[C@@]1(c2ccccc2)C(=O)N(C(=O)OC)N1C(=O)OC,i,i,-8.6,i,i
Cc1ccc(NC(=O)/C(C#N)=C(\N)C(Cl)(Cl)Cl)nc1,i,i,i,27.7,i
N#CC(c1ccc(Cl)cc1)c1ccc2c(C(F)(F)F)cc(C(F)(F)F)nc2n1 (centres undefined),i,-8.1,i,i,i
O=C(NCCNc1ccc([N+](=O)[O-])cc1)c1cccs1,i,i,i,i,i
Cc1oc(C)c2c(=O)ccc3c(c12)OC(N)=C(C#N)C3c1ccccc1 (centres undefined),i,i,i,49,i
O=C(Cn1ncn2nc(-c3ccccc3)cc2c1=O)NCc1ccccn1,i,i,i,i,i
Cc1ccc(C)c(N2CCN(C(=O)CCn3c(=S)[nH]c4cc5c(cc4c3=O)OCO5)CC2)c1,i,i,i,i,i
O=C(NC1CCCN(Cc2ccc(Cl)cc2)C1)c1ccnc(Cl)c1 (centres undefined),i,i,i,i,i
CC1(c2ccc([N+](=O)[O-])cc2)NC(=O)N(CC(=O)c2ccc3c(c2)OCO3)C1=O (centres undefined),i,i,i,i,i
c1coc(CSc2ncnc3c2oc2ccccc23)c1,i,i,i,i,i
CCOC(=O)c1cnc2c(Cl)cccc2c1NCCN(C)C,i,i,i,i,i
COc1ccc(CNC(=O)CN(C(=O)c2snc(C(N)=O)c2N)c2ccccc2F)cc1,i,i,i,i,6.49
COc1ccc(C)cc1NC(=O)C1CCN(C(=O)c2ccc(C(C)(C)C)cc2)CC1,i,i,i,i,i
CCn1c2ccccc2c2cc(/C=N/n3cn[nH]c3=S)ccc21,i,i,i,i,i
CCCOc1cc(N(CC)CC)ccc1/C=C(/C#N)c1nc2ccc(C)cc2[nH]1,i,i,i,i,12
CCOc1cc(CNCc2ccccc2)ccc1OCc1ccc(Cl)cc1,i,i,i,i,i
COC(=O)N/N=C/c1cc(Br)ccc1O,i,i,i,i,i
CCOC(=O)c1cc(C#N)c(Oc2cccc(C(F)(F)F)c2)nc1-c1ccccc1,i,-7.84,i,i,i
O=C(N/N=C/c1ccc(OC(F)F)cc1)c1ccc(Br)cc1,i,i,-5.33,i,i
COCCN=c1scc(-c2ccc3c(c2)NC(=O)CO3)n1/N=C(\C)c1ccc(O)cc1,i,i,-5.4,i,i
CCOC(=O)c1cnc2c(C(=O)OC)cccc2c1NCc1cccnc1,i,-7,i,i,i
O=c1oc2ccccc2cc1-c1cn2ccccc2n1,i,i,i,27,i
O=C(c1ccco1)N1CCN(C(=O)c2ccc(CS(=O)c3ccc(Cl)cc3)o2)CC1 (centres undefined),i,i,i,i,i
CCc1cc(C(=O)OCC(=O)N2CCC(c3ccccc3)=N2)sc1C,i,-7.22,i,i,i
SMILES,RGS4 block,RGS4 pot,MrgX1 antag,MrgX1 agonist,MrgX1 PAM
O=C(c1ccc(F)cc1)N1CCCCC(S(=O)(=O)c2ccccc2)C1=O (centres undefined),i,i,i,i,i
O=C(NCC1CCCO1)C(=Cc1cccc([N+](=O)[O-])c1)C(=O)NCC1CCCO1 (centres undefined),i,i,i,i,i
O=C(CN1C(=O)/C(=C/c2ccccc2)Sc2ccccc21)NCCCN1CCOCC1,i,i,i,i,i
CCCC[C@H]1COCCS(=O)(=O)N1Cc1ccc(Br)cc1,i,-7.1,i,i,i
COC(=O)c1ccc(NC(=O)CS(=O)(=O)c2ccccc2)cc1,i,i,i,i,i
Cc1ccc(S(=O)(=O)N2[C@@H](c3ccccc3F)C(C(=O)O)=CC[C@H]2c2cccc(C)c2)cc1,nt,nt,i,i,10.6
Cc1ccccc1N=C1SC(CC(=O)Nc2ccc3ccccc3c2)C(=O)N1Cc1ccccn1 (centres undefined),i,i,-9.7,i,i
COc1ccc(-n2c(C)cc(/C=C3/SC(=S)N(C)C3=O)c2C)cc1,i,i,i,i,i
CCOC(=O)c1c(CC(C)C)csc1N,i,i,i,i,i
O=[N+]([O-])c1ccc(Nc2ccccc2)c2nonc12,i,i,i,i,i
CCCCCCCOC(=O)C[N+](C)(C)CCOC1CC2CCC1(C)C2(C)C (centres undefined),i,-8.2,nt,nt,nt
O=[N+]([O-])c1ccccc1S(=O)(=O)Nc1cccc(-c2ccc3nncn3n2)c1,i,i,i,26.7,i
CCCCOc1ccc(C2=CSC3=NCCN23)cc1[N+](=O)[O-],i,-7.4,i,i,i
COc1cccc(/C=N/Nc2nc(N3CCCC3)nc(N3CCCC3)n2)c1O,i,-7.7,i,i,i
CCOc1ccccc1NC(=S)NC(=O)CCCOc1ccc(Cl)cc1Cl,i,-7.3,i,i,i
Cc1cccc(C(=O)N(CC(=O)Nc2sc(C)c(C)c2C(N)=O)C2CCCC2)c1,i,i,i,i,i
CCCCN=c1scc(-c2ccc3c(c2)NC(=O)CO3)n1N=C1CCCC1,i,i,i,32.2,i
COc1ccc(C)cc1Nc1nc(N)c2cc(OC)c(OC)cc2n1,i,i,-4.55,i,i
Cc1cc(C)cc(NC(=O)NCc2c(-c3ccccc3)noc2C)c1,i,i,i,i,i
Cc1cc(C)n2ncc(C(=O)Nc3ccc4c(c3)OCO4)c2n1,i,i,i,i,i
N/C(=N\OC(=O)c1csnn1)c1ccc(C(F)(F)F)cc1,i,i,i,i,i
Cc1ccc(C(=O)NN2C(=O)/C(=C/c3cn(C)c4ccccc34)SC2=S)cc1,nt,nt,-4.77,i,i
C=CCN1C=C2C(=O)C(C)(OC(=O)c3ccco3)C(=O)C(C=C)=C2C=C1C1CC1 (centres undefined),i,i,i,i,i
Cn1cnnc1SCC(C)(C)NS(=O)(=O)c1ccc(Cl)cc1,i,i,i,i,i
CCOc1ccc(-c2cc(C(=O)N3CCN(c4ccccn4)CC3)c3ccccc3n2)cc1,i,i,i,i,i
SMILES,RGS4 block,RGS4 pot,MrgX1 antag,MrgX1 agonist,MrgX1 PAM
O=S(=O)(c1ccc(Cl)cc1)N1CCN(C(=S)Nc2ccccc2F)CC1,i,i,i,i,i
CC(NC(=O)NC1CCCCC1)C(c1cccs1)N1CCN(c2ccccc2)CC1 (centres undefined),i,i,i,i,i
O=C(O)c1ccc(Cl)c(S(=O)(=O)Nc2ccccc2Cc2ccccc2)c1,i,i,i,i,i
CCOc1cc(C#N)ccc1OCC(=O)N1CCc2ccccc2C1,i,i,i,i,i
COc1ccc(/C=C2/SC(=O)N(NS(=O)(=O)c3ccccc3)C2=S)cc1OC,i,i,i,27,i
CC(C)C(=O)NC(=S)Nc1ccc(S(=O)(=O)N(C)Cc2ccccc2)cc1,i,-7,i,i,i
CC(C)CCn1c(O)c(N=Nc2ccccn2)c2ccccc21,i,i,i,i,i

# Screening results: PubChem, Johns Hopkins Ion Channel Center
